The values below come from ChEMBL document CHEMBL4043082, “Clerodane Diterpenoid Glucosides from the Stems of Tinospora sinensis” (J Nat Prod, 2017).

As a reminder, the IC50 is the point on the concentration scale where inhibition reaches its midpoint.

One test deals with HeLa. Put plainly: Cytotoxicity against human HeLa cells assessed as reduction in cell viability incubated for 48 hrs by MTT assay. The test is classed as functional, cell-based. The gist of the method: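 HeLa cells seeded at 8 × 10^3 per well, exposed in triplicate to 2.5, 5, 10, 20 and 50 μM of each compound at 37 °C for 48 h; doxorubicin as positive control. MTT (5 mg/mL) added for 4 h, formazan dissolved in DMSO, absorbance at 570 nm; IC50 by Logit method.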
A general note: Formazan colour is commonly taken as a measure of viable cells.

The subject of another test is N9. Put plainly: Inhibition of LPS-induced nitric oxide production in mouse N9 cells by Griess reaction based assay. The test is classed as functional, cell-based. The method, boiled down: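 N9 microglial cells activated with LPS; nitrite accumulation in culture supernatants measured by Griess reaction; microglial cell viability checked in parallel by MTT assay.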
Background: The Griess reaction detects nitrite, a stable product of nitric oxide.

`COc1cc(/C=C/C(=O)O[C@@H]2C[C@H](OC(C)=O)[C@H](O)[C@@H]3[C@@H]2CC[C@@]2(O)C(=O)O[C@H](c4ccoc4)C[C@@]32C)ccc1O[C@@H]1O[C@H](CO)[C@@H](O)[C@H](O)[C@H]1O`: the half-maximal inhibitory concentration (IC50) is ≥ 10 µM with HeLa and ≥ 100 µM in the test on N9.
As to `COc1cc(/C=C/C(=O)O[C@@H]2C[C@H](O)[C@H](O)[C@@H]3[C@@H]2CC[C@@]2(O)C(=O)O[C@H](c4ccoc4)C[C@@]32C)ccc1O[C@@H]1O[C@H](CO)[C@@H](O)[C@H](O)[C@H]1O`, the half-inhibitory concentration (IC50) was ≥ 10 µM with HeLa and ≥ 100 µM in the test on N9.
`COc1cc(/C=C/C(=O)O[C@H]2C[C@H](OC(C)=O)[C@H](O)[C@@H]3[C@@H]2CC[C@@]2(O)C(=O)O[C@H](c4ccoc4)C[C@@]32C)ccc1O[C@@H]1O[C@H](CO)[C@@H](O)[C@H](O)[C@H]1O`: the IC50 in the test with HeLa is ≥ 10 µM; in the test with N9, ≥ 100 µM.
On to `COc1cc(/C=C/C(=O)O[C@H]2C[C@H](O)[C@H](O)[C@@H]3[C@@H]2CC[C@@]2(O)C(=O)O[C@H](c4ccoc4)C[C@@]32C)ccc1O[C@@H]1O[C@H](CO)[C@@H](O)[C@H](O)[C@H]1O`, for which the IC50 in the test with HeLa was ≥ 10 µM; with N9, ≥ 100 µM.
The like results for `CC(=O)O[C@@H]1[C@@H]2[C@H](CC[C@@]3(O)C(=O)O[C@H](c4ccoc4)C[C@@]23C)[C@H](O[C@@H]2O[C@H](CO)[C@@H](O)[C@H](O)[C@H]2O)C[C@@H]1O` were, in that order, ≥ 10 µM and ≥ 100 µM.
The like results for `COc1cc(/C=C\C(=O)O[C@@H]2C[C@H](OC(C)=O)[C@H](O)[C@@H]3[C@@H]2CC[C@@]2(O)C(=O)O[C@H](c4ccoc4)C[C@@]32C)ccc1O[C@@H]1O[C@H](CO)[C@@H](O)[C@H](O)[C@H]1O` were, in that order, ≥ 10 µM and ≥ 100 µM.
For the compound `C[C@@]12C[C@@H](c3ccoc3)OC(=O)[C@]1(O)CC[C@H]1[C@H]2[C@@H](O)[C@@H](O)C[C@H]1O[C@@H]1O[C@H](CO)[C@@H](O)[C@H](O)[C@H]1O`, the IC50 was 8.35 µM in the test on HeLa and ≥ 100 µM in the test on N9.
The matching figures for `COc1cc(/C=C/C(=O)O[C@@H]2CC[C@H](O)[C@@H]3[C@@H]2CC[C@@]2(O)C(=O)O[C@H](c4ccoc4)C[C@@]32C)ccc1O[C@@H]1O[C@H](CO)[C@@H](O)[C@H](O)[C@H]1O`: ≥ 10 µM and ≥ 100 µM.
For the compound `C[C@@]12CC[C@@]3(O)C(=O)O[C@H](c4ccoc4)C[C@@]3(C)[C@@H]1[C@@H](O[C@@H]1O[C@H](CO)[C@@H](O)[C@H](O)[C@H]1O)C=CC2=O`, the results for the IC50 with HeLa and in the test on N9 were ≥ 10 µM and ≥ 100 µM, respectively.
`COc1cccc2c1C(=O)c1c(O)c3c(c(O)c1C2=O)C[C@@](O)(C(=O)CO)C[C@@H]3O[C@H]1C[C@H](N)[C@H](O)[C@H](C)O1` [DOXORUBICIN]: the half-inhibitory concentration (IC50) in the test on HeLa amounted to 0.32 µM.
For the compound `C[C@@]12C[C@@H](c3ccoc3)OC(=O)[C@]1(O)CC[C@]1(C)[C@H]2[C@H]2C=C[C@]1(O[C@@H]1O[C@H](CO)[C@@H](O)[C@H](O)[C@H]1O)C(=O)O2`, the values for the IC50 in the test with HeLa and in the test on N9 were ≥ 10 µM and ≥ 100 µM, respectively.
The matching figures for `CC(=O)O[C@@H]1[C@@H]2[C@H](CC[C@@]3(O)C(=O)O[C@H](c4ccoc4)C[C@@]23C)[C@H](O[C@@H]2O[C@H](CO)[C@@H](O)[C@H](O)[C@H]2O)C[C@@H]1OC(C)=O`: ≥ 10 µM and ≥ 100 µM.
For the compound `CC(=O)O[C@H]1C[C@@H](O[C@@H]2O[C@H](CO)[C@@H](O)[C@H](O)[C@H]2O)[C@H]2CC[C@@]3(O)C(=O)O[C@H](c4ccoc4)C[C@@]3(C)[C@@H]2[C@H]1O`, the concentration for half-maximal inhibition (IC50) in the test on HeLa was ≥ 10 µM; with N9 it was ≥ 100 µM.
Regarding `COc1cc(/C=C/C(=O)O[C@@H]2C[C@H](O)[C@H](OC(C)=O)[C@@H]3[C@@H]2CC[C@@]2(O)C(=O)O[C@H](c4ccoc4)C[C@@]32C)ccc1O[C@@H]1O[C@H](CO)[C@@H](O)[C@H](O)[C@H]1O`, the half-inhibitory concentration (IC50) was ≥ 10 µM in the test on HeLa and ≥ 100 µM in the test on N9.
